Laboratory results from ChEMBL document CHEMBL4811219 (Eur J Med Chem, 2021).

Columns and labels:
Type in all cases: ADME, organism-based
Settings in all cases: in vivo
[1] = Cmax in CD-1 mouse at 10 mg/kg, ip upto 7 hrs by LC-MS/MS analysis; design: route intraperitoneal, dose 10 mg/kg, time <=7
How it was run: (§1)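 Female CD-1 mice, single dose of 10 mg/kg i.p. or 20 mg/kg p.o., in 20% DMSO/50% PEG-400/30% PBS. Blood was sampled at 0.5, 2, 4 and 7 h and plasma assayed by LC-MS/MS (ESI positive MRM). Parameters are noncompartmental, mean of N=3.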

[2] = Cmax in CD-1 mouse at 20 mg/kg, po upto 7 hrs by LC-MS/MS analysis; design: route oral, dose 20 mg/kg, time <=7; how it was run: as §1
[3] = Observed AUC (0-7 hrs) in CD-1 mouse at 20 mg/kg, po by LC-MS/MS analysis; design: time < 7 hr, route oral, dose 20 mg/kg
[4] = Observed AUC (0-7 hrs) in CD-1 mouse at 10 mg/kg, ip by LC-MS/MS analysis; design: time < 7 hr, route intraperitoneal, dose 10 mg/kg

## CC(Sc1nc2nn(C3COC3)cc2c(=O)n1-c1ccccc1)c1ccccn1 (stereo not drawn)
[1]
  Cmax: 3.3 µM
[2]
  Cmax: 3.9 µM

## CC(Sc1nc2c(cnn2C)c(=O)n1-c1ccccc1)c1ccccc1 (stereo not drawn)
[3]
  AUC: 3.9 µM·h
[1]
  Cmax: 2.3 µM
[2]
  Cmax: 0.8 µM
[4]
  AUC: 4.9 µM·h

## CC(Sc1nc2nn(C3(C)COC3)cc2c(=O)n1-c1ccccc1)c1ccccc1 (stereo not drawn)
[3]
  AUC: 23.3 µM·h
[1]
  Cmax: 7 µM
[2]
  Cmax: 7 µM
[4]
  AUC: 23 µM·h

## C[C@@H](Sc1nc2c(cnn2C)c(=O)n1-c1ccccc1)c1ccccc1
[1]
  Cmax: 0.3 µM
[4]
  AUC: 0.7 µM·h

## CC(Sc1nc2nn(C3COC3)cc2c(=O)n1-c1ccccc1)c1ccccc1 (stereo not drawn)
[1]
  Cmax: 7.9 µM
[4]
  AUC: 19.5 µM·h

## CC(Sc1nc2c(cnn2C)c(=O)n1-c1ccccc1)c1ccccn1 (stereo not drawn)
[3]
  AUC: 17.4 µM·h
[1]
  Cmax: 3.9 µM
[2]
  Cmax: 7.3 µM
[4]
  AUC: 7.9 µM·h
